# Source: PubChem BioAssay
# In the library only some 4.5% were active in any assay of this set; here they are far more common.
# OX1R antag-1: antagonists of human orexin 1 receptor (OX1R); inhibition, % at 6.6 µM; AID 485270; OX1R-expressing cells, FRET antagonist read-out; 330,000 tested, 1.8% active; O43613; in the data active = inhibition mostly above about 38%, no sharp cut-off; inactive = mostly below about 40%;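 also: 0% = agonist challenge alone and 100% = reference antagonist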
# Target sequence (O43613 whole entry, looked up): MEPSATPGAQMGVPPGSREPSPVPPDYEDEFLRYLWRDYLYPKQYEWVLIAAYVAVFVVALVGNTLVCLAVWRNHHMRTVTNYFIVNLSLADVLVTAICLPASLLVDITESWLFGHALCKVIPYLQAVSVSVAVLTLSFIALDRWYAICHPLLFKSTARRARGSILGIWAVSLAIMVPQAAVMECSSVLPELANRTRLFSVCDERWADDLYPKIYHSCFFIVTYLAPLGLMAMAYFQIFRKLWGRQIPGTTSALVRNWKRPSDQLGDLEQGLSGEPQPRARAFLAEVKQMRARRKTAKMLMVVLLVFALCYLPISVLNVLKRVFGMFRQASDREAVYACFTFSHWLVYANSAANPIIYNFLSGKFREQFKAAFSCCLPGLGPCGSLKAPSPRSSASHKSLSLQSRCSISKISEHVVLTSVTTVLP
# TAAR1 ag: agonists of human TAAR1; AID 624467; activation, % at 3 µM; 360,000 tested, 0.99% active; CHO RD-HGA16 TAAR1, Fluo-8 calcium fluorescence; vehicle wells 0%, saturating PEA agonist 100%;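 active = activation above the mean activation of all test compounds in the run plus 3 SD, cut at about 38% in these data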
#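 System: CHO RD-HGA16 cells carrying human TAAR1 plus Gα16; Incubation: 17-24 h seeding, 75 min 37 °C dye, 30 min RT; Measured by: Fluo-8 fluorescence, 5 s baseline then 140 s kinetic read; Control set: DMSO and PEA EC100; Replication: single well for each compound.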
# GPR7 antag: human neuropeptides B/W receptor 1 antagonism; P48145; GPR7-expressing cells, fluorescence antagonist assay; inhibition, % at 4.4 µM; 290,000 tested, 1.1% active; in the data active = inhibition above about 16%, passing the limit was not always enough;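 also: cells stimulated with the agonist NPW; 0% = agonist with vehicle and 100% = vehicle without agonist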
# CHO parental Ca: counter-screen for OX1R antagonists: effect in parental CHO cells; parental CHO-K1, ATP-induced calcium, Fluo-8 fluorescence; inhibition, % at 5.6 µM; 330,000 tested, 0.63% active; AID 463079;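 active = inhibition above that plate's mean sample inhibition plus 3 SD, cut at about 26% in these data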;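 also: 0% = ATP-challenged DMSO wells and 100% = DMSO wells without ATP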
#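 Test system: parental CHO cells; detection: calcium-sensitive Fluo-8 fluorescence; evaluation: percent inhibition of calcium signal; also added: ATP as calcium-mobilizing challenge; repeats: one well per compound; control set: ATP-challenged DMSO wells low, unchallenged DMSO wells high; compound: single nominal dose of 5.6 µM per compound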
# OX1R antag-2: human HCRTR1 antagonism; AID 434989; CHO/OX1R cells, Fluo-8 calcium fluorescence, orexin A; O43613; inhibition, % at 5 µM; 330,000 tested, 0.43% active;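 active = inhibition above its plate's threshold, mean inhibition of all tested compounds on the plate plus 3 SD, cut at about 37% in these data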;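 also: 0% = orexin A challenge wells and 100% = SB-334867-A antagonist wells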
# TAAR1 antag: human TAAR1 antagonism; Q96RJ0; CHO RD-HGA16 TAAR1, Fluo-8 calcium fluorescence, antagonist; inhibition, % at 3 µM; 360,000 tested, 1.5% active;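 active = inhibition above a per-plate cutoff, the mean inhibition of test compounds on that plate plus 3 SD, cut at about 49% in these data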;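 also: 0% = DMSO plus EC80 beta-PEA response and 100% = DMSO alone without agonist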
#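 System: CHO RD-HGA16 cells bearing hTAAR1. Reagent: EC80 β-phenethylamine stimulus. Schedule: seeding 17-24 h prior, 75-min 37 °C, 30-min RT dye loading. Signal: Fluo-8 intracellular calcium dye fluorescence, real-time kinetic reads. Read-out: % inhibition from peak post-agonist over basal fluorescence ratio. Benchmarks: vehicle wells and EC80 agonist wells. Replicates: n of 1.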
# * = called active by the depositor; x = no result shown.
SMILES,OX1R antag-1,TAAR1 ag,GPR7 antag,CHO parental Ca,OX1R antag-2,TAAR1 antag
COc1cccc(-c2ccc(CN3C(C(C)C)C(=O)N(Cc4cn(CCC5OCCO5)nn4)CCS3(=O)=O)cc2)c1OC (configuration not stated),x,5,x,x,x,-7
O=C(Nc1ccccc1SC(=O)c1ccccc1)c1ccccc1,x,16,x,x,x,15
Cc1cc(C)n2nc(-c3sccc3-n3c(C)ccc3C)cc2n1,76*,4,-15,-16,33,-6
O=C(Nc1nccs1)[C@@H]1CC=C[C@@H]2CCN(Cc3ccccc3)C(=O)[C@@H]21,68*,14,x,-17,6,7
COc1ccc(S(=O)(=O)N(CC(=O)N/N=C/c2cccs2)c2cc(C)cc(C)c2)cc1OC,50*,13,-5,-26,35,47
CCOC(=O)c1c(C)[nH]c(C)c1S(=O)(=O)NCc1ccc(OCC)cc1,16,0,-15,-18,-24,4
CCn1c(=N)n(CC(=O)c2ccc(Br)s2)c2ccccc21,31,4,20*,-27,-16,-2
Cc1cc(CNC(=O)C(C)n2cc([N+](=O)[O-])cn2)c2ccccc2n1 (configuration not stated),69*,1,0,-27,13,-4
N#Cc1cc2ccccc2nc1SCc1ccccn1,49*,34,15,1,18,13
CCCCCCSc1ccc(-c2nc3ccc(C)cn3c2NCc2ccccc2)cc1,9,0,x,-23,-51,-1
Cc1ccc(NC(=O)CSc2nnc(C)n2C2CC2)cc1S(=O)(=O)N1CCOCC1,9,4,x,-16,-20,-9
CCn1ncc(CN2CCCC(C(=O)Nc3cccc(-c4cc5ccccc5[nH]4)c3)C2)c1C (configuration not stated),7,41*,17,-9,-11,21
O=C(CCSCc1ccccc1F)NCCc1ccccc1,19,39*,1,-11,-3,76*
CC(C)(C)NCCC(O)c1cc(C(F)(F)F)nc2c(C(F)(F)F)cccc12 (configuration not stated),x,38*,x,x,x,15
Cc1cc(C)c2c(=O)n3c(nc2c1)C(Cc1ccccc1)NC(=O)c1cc2ccccc2cc1-3 (configuration not stated),x,0,x,x,x,-31
Cc1ccc(S(=O)(=O)Nc2ccc3c(c2)OCCO3)cc1,20,3,0,0,-1,-19
O=C(NC1=NCCS1)c1ccc(-c2ccc(Cl)cc2)o1,56*,3,2,-33,-21,-9
COc1ccc2sc(-c3ccc(S(C)(=O)=O)cc3)c(C(=O)NCCc3c[nH]c4ccccc34)c2c1,22,28,x,10,33,58*
CC(C)COC(=O)NCCOC(=O)Nc1cccc(Cl)c1,37,6,2,57*,1,23
CN(C(=O)Nc1ccc(Cl)c(Cl)c1)c1ccccc1C(=O)O,10,7,-7,35*,18,20
COc1ccc(NS(=O)(=O)c2cc(NC(=O)c3nn(C)c(=O)c4ccccc34)ccc2OC)cc1,29,9,3,-7,-20,35
CSc1nnc(-c2cc(Br)ccc2N=Cc2c(C)[nH]n(-c3ccccc3)c2=O)c(=O)[nH]1,48*,4,-8,5,-21,-14
Cc1ccc(CN=c2c([N+](=O)[O-])nn(-c3ccc4c(c3)OCCO4)n2O)cc1,35,1,-2,-18,-40,-8
COc1ccc(CNC(=O)CN(c2ccccc2OC)S(=O)(=O)c2cccs2)cc1,12,11,x,-10,-5,46
O=S(=O)(Nc1ccccc1Cl)c1ccc(NS(=O)(=O)c2cccs2)cc1,8,38*,5,1,-5,8
SMILES,OX1R antag-1,TAAR1 ag,GPR7 antag,CHO parental Ca,OX1R antag-2,TAAR1 antag
Cc1ccc(Cn2ncc3c(N4CCN(Cc5ccc(Cl)cc5)CC4)ncnc32)cc1,32,11,1,-23,-30,-25
Cc1cc(NC(=O)c2cc3cccc([N+](=O)[O-])c3[nH]2)ccc1F,46*,5,-1,5,6,7
COc1ccc(C2C(C(C)=O)=C(C)N=c3s/c(=C\c4cc(C)n(C)c4C)c(=O)n32)c(OC)c1 (configuration not stated),8,41*,-6,21,22,30
CCCCCCCNC(=O)C1(CC2CC(c3ccc(Cl)cc3)=NO2)CCN(C(=O)OC(C)(C)C)CC1 (configuration not stated),8,-2,-13,-19,-36,3
COCCCNC(=O)CSc1nc2ccccc2c(=O)n1CCc1ccc(S(N)(=O)=O)cc1,42,10,-2,-12,-21,57*
Nc1nc(O)c(N=Nc2ccc(S(N)(=O)=O)cc2)c(=O)[nH]1,x,0,-1,x,x,-6
NC(=S)N=Nc1c(O)[nH]c2ccccc12,26,1,-7,-4,-9,7
COc1ccccc1CNC(=O)COC(=O)c1nccnc1N,17,3,-7,-4,-16,-30
COc1cccc(CN2CCC2(C)C(=O)Nc2cccc3cccnc23)c1OC (configuration not stated),x,-1,x,x,x,16
C#CCOCCOCCOCCNc1nc(N2CCN(C(=O)CCCCCCCCCCNC(=O)[C@H](CCCCN)n3cc(C)nn3)CC2)nc(N2CCN(C(=O)CCCCCCCCCCNC(=O)[C@@H]([C@H](C)CC)n3cc(CCCCCN)nn3)CC2)n1,-4,x,x,73*,-8,x
O=S(=O)(c1ccc(F)cc1)N1CCN(c2nc(-c3cccnc3)nc3ccccc23)CC1,7,15,x,-26,0,41
O=C1CN(C(=O)c2ccccc2Br)C(c2ccc(F)cc2)c2cc(F)ccc2N1 (configuration not stated),4,41*,-3,-21,-34,8
Cc1cc(S(=O)(=O)Nc2ccc(C(=O)NCC3(N(C)C)CCCCC3)cc2)ccc1F,9,3,x,-22,30,-4
Cc1cc(/C=N/n2cnnc2)c(C)n1-c1ccc(OCc2ccc(Cl)cc2)cc1,14,15,11,49*,52*,47
CCOC(=O)c1c(S(=O)(=O)NCCc2ccccc2)c(C)n(C)c1C,6,39*,9,-25,-8,-18
C[C@H]1COc2cccc(N3CCCC3)c2S(=O)(=O)N1,x,4,x,x,x,-23
CCOC(=O)c1oc2ccccc2c1COC(=O)CNC(=O)c1ccccc1OC,68*,4,x,-19,-6,15
CC1(c2nnnn2Cc2ccccc2)CCC(=O)N1Cc1cccc(C(F)(F)F)c1 (configuration not stated),x,7,x,x,x,-16
CCOC(=O)c1sc(NC(=O)c2cccc(S(=O)(=O)N3CCN(C)CC3)c2)cc1C,35,3,-11,-2,-25,5
COc1ccc(NC(=O)N[C@H]2C=C[C@@H](CC(=O)NC3CCC3)O[C@@H]2CO)cc1,x,1,x,x,x,-5
CCCN1CCCCC(NC(C)=O)C1=O (configuration not stated),x,1,x,x,x,-16
Cc1ccc(C)c(NC(=S)NCCc2ccc(F)cc2)c1,20,2,-4,-8,-13,5
